# Measured values pooled from the literature.
# Compare with care: the assays were run in different laboratories.
Compound,system,conditions,endpoint,value
Cc1c(N(C)C)ccc2cc(C(=O)NS(=O)(=O)c3ccccc3-c3ccccc3)oc12,Caco-2,"2 µM, 2 h, pH 7.2",efflux ratio,0.7
Cc1c(C(=O)O)ccc2c3n(nc12)[C@@H]1[C@H](C3)N(CC2CC2)[C@@]2(C(=O)Nc3cc(Cl)ccc32)[C@H]1c1cccc(Cl)c1F,"female minipig, plasma",intravenous,Vd,0.94 L/kg
CCOC(=O)c1cc(Cl)cc(NC(=O)c2sc(Cl)cc2S(=O)(=O)N(C)c2ccc(OCC)c(OC)c2)c1,"male C57BL/6 mouse, brain","intraperitoneal, 10 mg/kg",Tmax,15 min
C[C@H]1O[C@@H](O[C@H]2[C@@H](O)C[C@H](O[C@H]3[C@@H](O)C[C@H](O[C@H]4CC[C@@]5(C)[C@H](CC[C@@H]6[C@@H]5C[C@@H](O)[C@]5(C)[C@@H](C7=CC(=O)OC7)CC[C@]65O)C4)O[C@@H]3C)O[C@@H]2C)C[C@H](O)[C@@H]1O,Caco-2,"5 µM, 2 h",efflux ratio,50.7
CNC(=O)n1ccc2cc(Oc3ccnc(NC(=O)c4ccc(C5CCN(CCO)CC5)cc4)c3)c(OCCOC)cc21,"human, plasma","oral, 35 mg, single dose, fasted, healthy volunteers",Cmax,9.82 ng/mL
N#C[C@@]12C[C@@H]1[C@@H](n1cnc3c(N[C@@H](C4CCC4)C4CC4)nc(I)nc31)[C@H](O)[C@@H]2O,Caco-2,,efflux ratio,2.76
CC(=O)N[C@H]1CC[C@H](NC(=O)CN2CCN(c3nncc(-c4ccc(C)cc4)n3)CC2)CC1,"male human, plasma","oral, 100 mg, single dose, fasted",Cmax,1070 ng/mL
COc1ccc([C@@H](O)c2cc(-c3ncnc4cc(N5CCOCC5)ccc34)c(F)cc2Cl)nn1,"human, plasma","oral, 150 mg, single dose, patients",Cmax,1460 ng/mL
CN1CC[C@@H](c2c(O)cc(O)c3c(=O)cc(-c4ccc(C(F)(F)F)cc4Cl)oc23)[C@@H]1CO,"human, plasma","oral, 50 mg, patients",Cmax,86.3 ng/mL
CC(C(=O)Nc1c(F)cccc1F)N1CCN(c2ccccc2)CC1 (stereo not drawn),"female C57BL/6 mouse, plasma","intraperitoneal, 10 mg/kg, single dose",Tmax,15 min
CC(C)C[C@H](NC(=O)[C@@H]1COCCCCCC(=O)NCC(=O)N2CCC[C@H]2C(=O)N1)C(=O)[C@@]1(C)CO1,Caco-2,"10 µM, 2 h, pH 7.4",efflux ratio,~22
Cn1cc(Nc2nc(N)nc(-c3cccc(-n4ccc5cc(C6CC6)cc(F)c5c4=O)c3CO)n2)cn1,"human, plasma","oral, 25 mg, single dose, fasted, suspension",Cmax,219 ng/mL
